Measurements as given in ChEMBL document CHEMBL2417357, “Synthesis and antiprotozoal activities of benzyl phenyl ether diamidine derivatives” (Eur J Med Chem, 2013).
Active and inactive are the calls of the source. The calls are words filed in the database; no cut-off is given here.

Columns and labels:
[1] = Selectivity index, ratio of IC50 for rat L6 cells to IC50 for amastigotes of Leishmania donovani; assay type: toxicity, cell-based; conditions: read-out: Ratio IC50
In short: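 SI = IC50 in rat L6 myoblasts / IC50 against L. donovani MHOM/SD/62/IS-CL2D axenic amastigotes. The amastigote IC50 is the average of at least two determinations; the L6 IC50 is the average of duplicates.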

Leishmania donovani = assay: Antileishmanial activity against amastigotes of Leishmania donovani MHOM/SD/62/IS-CL2D; assay type: functional, organism-based
In short: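 Axenic amastigotes of L. donovani MHOM/SD/62/IS-CL2D; IC50 taken as the average of at least two determinations.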

[2] = Selectivity index, ratio of IC50 for rat L6 cells to IC50 for Trypanosoma brucei rhodesiense STIB900; assay type: toxicity, cell-based; conditions: read-out: Ratio IC50
In short: (§1)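 SI = IC50 in rat L6 myoblasts / IC50 against the parasite (T. b. rhodesiense STIB900 or P. falciparum K1). Each IC50 is the average of duplicate determinations.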

[3] = tested on: Trypanosoma brucei rhodesiense; assay: Antitrypanosomal activity against Trypanosoma brucei rhodesiense STIB900 after 72 hrs by Alamar blue assay; assay type: functional, organism-based; conditions: STIB900, 72 h
L6 = assay: Cytotoxicity against rat L6 cells after 72 hrs by Alamar blue assay; assay type: cell-based; conditions: L6, 72 h
In short: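 Rat L6 myoblast cells; cytotoxic IC50 taken as the average of duplicate determinations.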

[4] = tested on: Trypanosoma brucei rhodesiense; assay: Antitrypanosomal activity against Trypanosoma brucei rhodesiense STIB900 infected in NMRI mouse assessed as cured animal at 5 mg/kg, ip administered for 4 days; assay type: functional, organism-based; set-up: dose 5 mg/kg
In short: (§2)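 Acute model in female NMRI mice infected with T. b. rhodesiense STIB900. Single daily doses given for four days, intraperitoneally or orally. Mice surviving 60 days post-infection without parasitaemia relapse counted as cured; result reported as cured/infected out of 4 mice per group, with mean survival in days.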

[5] = tested on: Trypanosoma brucei rhodesiense; assay: Antitrypanosomal activity against Trypanosoma brucei rhodesiense STIB900 infected in NMRI mouse assessed as mean survival days at 5 mg/kg, ip administered for 4 days; assay type: functional; conditions: route intraperitoneal
In short: (§3)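 Female NMRI mice, acute infection model with T. b. rhodesiense STIB900. Compound given as a single daily dose for four days, intraperitoneally or orally. Cure means survival to 60 days post-infection without parasitaemia relapse. Mean survival recorded in days.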

Plasmodium falciparum = assay: Antiplasmodial activity against chloroquine-resistant Plasmodium falciparum K1; assay type: functional, organism-based
In short: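 Chloroquine-resistant K1 strain tested in vitro. IC50 is the average of duplicate determinations.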

[6] = Selectivity index, ratio of IC50 for rat L6 cells to IC50 for chloroquine-resistant Plasmodium falciparum K1; assay type: toxicity, cell-based; conditions: read-out: Ratio IC50; in short: as §1
[7] = tested on: Trypanosoma brucei rhodesiense; assay: Antitrypanosomal activity against Trypanosoma brucei rhodesiense STIB900 infected in NMRI mouse assessed as cured animal at 25 mg/kg, po administered for 4 days; assay type: functional, organism-based; set-up: dose 25 mg/kg; in short: as §2
[8] = tested on: Trypanosoma brucei rhodesiense; assay: Antitrypanosomal activity against Trypanosoma brucei rhodesiense STIB900 infected in NMRI mouse assessed as mean survival days at 25 mg/kg, po administered for 4 days; assay type: functional; in short: as §3

Cl.Cl.N=C(N)c1cccc(COc2ccc(C(=N)N)cc2[N+](=O)[O-])c1
selectivity ratio [1]: < 1
IC50 (Leishmania donovani): 11.3 µM
selectivity ratio [2]: 324
IC50 [3]: 34 nM
IC50 (L6): 10.8 µM
Activity [4]: inactive
MSD [5]: 23.25 days
IC50 (Plasmodium falciparum): 18 nM
selectivity ratio [6]: 592

N=C(N)c1ccc(COc2ccc(C(=N)N)cc2Br)cc1
selectivity ratio [1]: 2
IC50 (Leishmania donovani): 2.02 µM
selectivity ratio [2]: 322
IC50 [3]: 16 nM
IC50 (L6): 4.99 µM
Activity [4]: inactive
MSD [5]: 29 days
IC50 (Plasmodium falciparum): 4 nM
selectivity ratio [6]: 1250

N=C(N)c1cccc(COc2ccc(C(=N)N)cc2Cl)c1
selectivity ratio [1]: 5
IC50 (Leishmania donovani): 2.91 µM
selectivity ratio [2]: 1900
IC50 [3]: 7 nM
IC50 (L6): 13.9 µM
Activity [4]: inactive
MSD [5]: 24.5 days
IC50 (Plasmodium falciparum): 51 nM
selectivity ratio [6]: 275

CO/N=C(\N)c1cccc(COc2c(Cl)cc(/C(N)=N/OC)cc2Cl)c1.Cl.Cl.Cl.Cl
Activity [7]: inactive
selectivity ratio [1]: < 2
IC50 (Leishmania donovani): > 50 µM
selectivity ratio [2]: 2
IC50 [3]: 60100 nM
IC50 (L6): 108 µM
MSD [8]: 21.75 days
IC50 (Plasmodium falciparum): 5910 nM
selectivity ratio [6]: 18

N=C(N)c1ccc(COc2c(Cl)cc(C(=N)N)cc2Cl)cc1
selectivity ratio [1]: 4
IC50 (Leishmania donovani): 6.4 µM
selectivity ratio [2]: 1170
IC50 [3]: 24 nM
IC50 (L6): 28.5 µM
Activity [4]: inactive
MSD [5]: 30.25 days
IC50 (Plasmodium falciparum): 14 nM
selectivity ratio [6]: 2020

N=C(N)c1ccc(COc2c(I)cc(C(=N)N)cc2I)cc1
selectivity ratio [1]: 9
IC50 (Leishmania donovani): 1.6 µM
selectivity ratio [2]: 1170
IC50 [3]: 12 nM
IC50 (L6): 13.8 µM
Activity [4]: inactive
MSD [5]: 24.5 days
IC50 (Plasmodium falciparum): 19 nM
selectivity ratio [6]: 746

N=C(N)c1ccc(COc2cccc(C(=N)N)c2)cc1
selectivity ratio [1]: < 1
IC50 (Leishmania donovani): 42.1 µM
selectivity ratio [2]: 694
IC50 [3]: 28 nM
IC50 (L6): 19.3 µM
Activity [4]: inactive
MSD [5]: 19 days
IC50 (Plasmodium falciparum): 195 nM
selectivity ratio [6]: 99

N=C(N)c1cccc(COc2c(Br)cc(C(=N)N)cc2Br)c1
selectivity ratio [1]: 1
IC50 (Leishmania donovani): 3.37 µM
selectivity ratio [2]: 1270
IC50 [3]: 4 nM
IC50 (L6): 4.7 µM
Activity [4]: inactive
MSD [5]: >35.25 days
IC50 (Plasmodium falciparum): 120 nM
selectivity ratio [6]: 39

N=C(N)c1ccc(COc2ccc(C(=N)N)cc2)cc1
selectivity ratio [1]: < 14
IC50 (Leishmania donovani): 8.77 µM
selectivity ratio [2]: 77
IC50 [3]: 91 nM
IC50 (L6): 6.96 µM
Activity [4]: inactive
MSD [5]: 22.5 days
IC50 (Plasmodium falciparum): 78 nM
selectivity ratio [6]: 89

COc1cc(C(=N)N)ccc1OCc1cccc(C(=N)N)c1
selectivity ratio [1]: 3
IC50 (Leishmania donovani): 28.6 µM
selectivity ratio [2]: 4400
IC50 [3]: 19 nM
IC50 (L6): 85.4 µM
Activity [4]: inactive
MSD [5]: 22 days
IC50 (Plasmodium falciparum): 31 nM
selectivity ratio [6]: 2760

COc1cc(C(=N)N)cc(OC)c1OCc1ccc(C(=N)N)cc1.Cl.Cl
selectivity ratio [1]: < 2
IC50 (Leishmania donovani): > 100 µM
selectivity ratio [2]: 1910
IC50 [3]: 110 nM
IC50 (L6): 209 µM
Activity [4]: inactive
MSD [5]: 15 days
IC50 (Plasmodium falciparum): 177 nM
selectivity ratio [6]: 1180

Cl.Cl.N/C(=N\O)c1cccc(COc2c(I)cc(/C(N)=N/O)cc2I)c1
Activity [7]: inactive
selectivity ratio [1]: 2
IC50 (Leishmania donovani): 6.63 µM
selectivity ratio [2]: 1
IC50 [3]: 13600 nM
IC50 (L6): 15.8 µM
MSD [8]: 5.75 days
IC50 (Plasmodium falciparum): 7380 nM
selectivity ratio [6]: 2.14

N=C(N)c1ccc(COc2c(Br)cc(C(=N)N)cc2Br)cc1
selectivity ratio [1]: 5
IC50 (Leishmania donovani): 4.09 µM
selectivity ratio [2]: 1260
IC50 [3]: 17 nM
IC50 (L6): 21.5 µM
Activity [4]: inactive
MSD [5]: 30 days
IC50 (Plasmodium falciparum): 25 nM
selectivity ratio [6]: 849

CO/N=C(\N)c1cccc(COc2c(Br)cc(/C(N)=N/OC)cc2Br)c1.Cl.Cl
Activity [7]: inactive
selectivity ratio [1]: < 1
IC50 (Leishmania donovani): > 50 µM
selectivity ratio [2]: < 1
IC50 [3]: 69700 nM
IC50 (L6): 54.7 µM
MSD [8]: >31.5 days
IC50 (Plasmodium falciparum): 6790 nM
selectivity ratio [6]: 8

COc1cc(/C(N)=N/O)cc(I)c1OCc1cccc(/C(N)=N/O)c1.Cl.Cl
Activity [7]: inactive
selectivity ratio [1]: < 1
IC50 (Leishmania donovani): > 94.5 µM
selectivity ratio [2]: < 1
IC50 [3]: 38700 nM
IC50 (L6): 32.1 µM
MSD [8]: 20.5 days
IC50 (Plasmodium falciparum): > 9450 nM
selectivity ratio [6]: < 3

CO/N=C(\N)c1cccc(COc2ccc(/C(N)=N/OC)cc2Cl)c1.Cl.Cl.Cl
Activity [7]: inactive
selectivity ratio [1]: < 1
IC50 (Leishmania donovani): > 100 µM
selectivity ratio [2]: 3
IC50 [3]: 26100 nM
IC50 (L6): 89.6 µM
MSD [8]: 29.25 days
IC50 (Plasmodium falciparum): > 10200 nM
selectivity ratio [6]: < 9

COc1cc(/C(N)=N/O)cc(OC)c1OCc1cccc(/C(N)=N/O)c1.Cl.Cl
Activity [7]: inactive
selectivity ratio [1]: < 1
IC50 (Leishmania donovani): > 100 µM
selectivity ratio [2]: < 1
IC50 [3]: 157000 nM
IC50 (L6): 70.7 µM
MSD [8]: 16.5 days
IC50 (Plasmodium falciparum): > 11500 nM
selectivity ratio [6]: < 6

N=C(N)c1cccc(COc2c(I)cc(C(=N)N)cc2I)c1
selectivity ratio [1]: 14
IC50 (Leishmania donovani): 1.39 µM
selectivity ratio [2]: 5680
IC50 [3]: 3 nM
IC50 (L6): 19.3 µM
Activity [4]: inactive
MSD [5]: 21.25 days
IC50 (Plasmodium falciparum): 66.4 nM
selectivity ratio [6]: 291

COc1cc(C(=N)N)cc(OC)c1OCc1cccc(C(=N)N)c1.Cl.Cl
selectivity ratio [1]: < 1
IC50 (Leishmania donovani): > 100 µM
selectivity ratio [2]: 524
IC50 [3]: 183 nM
IC50 (L6): 96 µM
Activity [4]: inactive
MSD [5]: 16.25 days
IC50 (Plasmodium falciparum): 231 nM
selectivity ratio [6]: 416

CO/N=C(\N)c1cccc(COc2ccc(/C(N)=N/OC)cc2I)c1.Cl.Cl
Activity [7]: inactive
selectivity ratio [1]: < 1
IC50 (Leishmania donovani): > 100 µM
selectivity ratio [2]: 2
IC50 [3]: 34700 nM
IC50 (L6): 81 µM
MSD [8]: 22.25 days
IC50 (Plasmodium falciparum): 6300 nM
selectivity ratio [6]: 13

COc1cc(C(=N)N)cc(I)c1OCc1cccc(C(=N)N)c1.Cl
selectivity ratio [1]: 3
IC50 (Leishmania donovani): 6.01 µM
selectivity ratio [2]: 6210
IC50 [3]: 3 nM
IC50 (L6): 18.6 µM
Activity [4]: inactive
MSD [5]: 35.75 days
IC50 (Plasmodium falciparum): 24.5 nM
selectivity ratio [6]: 760

N=C(N)c1cccc(COc2c(Cl)cc(C(=N)N)cc2Cl)c1
selectivity ratio [1]: < 1
IC50 (Leishmania donovani): 6.51 µM
selectivity ratio [2]: 57
IC50 [3]: 10 nM
IC50 (L6): 0.57 µM
Activity [4]: inactive
MSD [5]: 27.5 days
IC50 (Plasmodium falciparum): 185 nM
selectivity ratio [6]: 3

CO/N=C(\N)c1cccc(COc2c(I)cc(/C(N)=N/OC)cc2I)c1.Cl.Cl
Activity [7]: inactive
selectivity ratio [1]: < 1
IC50 (Leishmania donovani): 44.2 µM
selectivity ratio [2]: 1
IC50 [3]: 26300 nM
IC50 (L6): 27.5 µM
MSD [8]: 19.75 days
IC50 (Plasmodium falciparum): > 7100 nM
selectivity ratio [6]: < 4

COc1cc(C(=N)N)cc(Br)c1OCc1cccc(C(=N)N)c1.Cl.Cl
selectivity ratio [1]: < 2
IC50 (Leishmania donovani): 11.4 µM
selectivity ratio [2]: 4070
IC50 [3]: 5 nM
IC50 (L6): 21.6 µM
Activity [4]: inactive
MSD [5]: >45.75 days
IC50 (Plasmodium falciparum): 28.9 nM
selectivity ratio [6]: 747

COc1cc(/C(N)=N/O)cc(Br)c1OCc1cccc(/C(N)=N/O)c1.Cl.Cl
Activity [7]: inactive
selectivity ratio [1]: < 1
IC50 (Leishmania donovani): > 100 µM
selectivity ratio [2]: < 1
IC50 [3]: 87900 nM
IC50 (L6): 28.9 µM
MSD [8]: 31.75 days
IC50 (Plasmodium falciparum): > 10400 nM
selectivity ratio [6]: < 3

CO/N=C(\N)c1cccc(COc2ccc(/C(N)=N/OC)cc2Br)c1.Cl.Cl
Activity [7]: Active
selectivity ratio [1]: 17
IC50 (Leishmania donovani): 5.66 µM
selectivity ratio [2]: 1
IC50 [3]: 79100 nM
IC50 (L6): 99.4 µM
MSD [8]: >60 days
IC50 (Plasmodium falciparum): > 9960 nM
selectivity ratio [6]: < 10
